Measured values from ChEMBL document CHEMBL1134902, “Quinoline-3-carbothioamides and related compounds as novel immunomodulating agents” (2002).

Experiments:
Format in all cases: functional
[1] = tested on: Mus musculus; assay: Antinephritic activity against Graft-Versus-Host Disease (GVHD) induced (C57BL/6DBA/2)F1 mice at a dose of 32 mg/kg administered perorally; conditions: route oral
Method in brief: (§1)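 Chronic GVHD induced in 6-week-old female (C57BL/6 × DBA/2)F1 mice by two injections of DBA/2 spleen cells (5 × 10⁷ each), given 5 days apart. Oral dosing once daily for 8 weeks, starting 3 days after the second injection. Urinary albumin measured after the last dose by single radial immunodiffusion with rabbit anti-mouse albumin antiserum. 10 mice/group; % inhibition of proteinuria; Student's t-test.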

[2] = tested on: Mus musculus; assay: Activity expressed as percent inhibition of anti-TNP IgM level in TNP-LPS immunized mice, at a dose of 10 mg/kg perorally; conditions: route oral
Method in brief: (§2)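 Female (C57BL/6 × DBA/2)F1 mice, 6 weeks old, immunized i.v. with TNP-LPS on day 0, then randomized (7/group). Compound given orally on days 0 and 1. Serum taken on day 4 and anti-TNP IgM measured by ELISA. Result given as % inhibition of IgM level versus control, with significance by Student's t-test.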

[3] = tested on: Mus musculus; assay: Activity was expressed as percent inhibition of anti-TNP IgM level in TNP-LPS immunized mice, at a dose of 1 mg/kg perorally; conditions: route oral; method in brief: as §2
[4] = tested on: Mus musculus; assay: Activity was expressed as percent inhibition of anti-TNP IgM level in TNP-LPS immunized mice, at a dose of 0.1 mg/kg perorally; conditions: route oral; method in brief: as §2
[5] = tested on: Mus musculus; assay: Antinephritic activity against Graft-Versus-Host Disease (GVHD) induced (C57BL/6DBA/2) F1 mice at a dose of 32 mg/kg administered perorally; conditions: route oral; method in brief: as §1
[6] = tested on: Mus musculus; assay: Activity was expressed as percent inhibition of anti-TNP IgM level in TNP-LPS immunized mice, at a dose of 100 mg/kg perorally; conditions: route oral; method in brief: as §2
[7] = tested on: Mus musculus; assay: Inhibition of anti-DNA antibody in autoimmune diseased MRL/I mice at a dose of 0.32 mg/Kg administered perorally; conditions: po
[8] = tested on: Mus musculus; assay: Inhibition of anti-DNA antibody in autoimmune diseased MRL/I mice at a dose of 3.2 mg/kg administered perorally; conditions: route oral
[9] = tested on: Mus musculus; assay: Inhibition of histological score (Nephritis in the kidneys) in the autoimmune diseased MRL/l mice at a dose of 1 mg/Kg administered perorally; conditions: po
[10] = tested on: Mus musculus; assay: Inhibition of histological score (Nephritis in the kidneys) in the autoimmune diseased MRL/l mice at a dose of 3.2 mg/Kg administered perorally; conditions: po
[11] = tested on: Mus musculus; assay: Inhibition of histological score (Nephritis in the kidneys) in the autoimmune diseased MRL/l mice at a dose of 0.32 mg/kg administered perorally; conditions: route oral
[12] = tested on: Mus musculus; assay: Inhibition of anti-DNA antibody in autoimmune diseased MRL/I mice at a dose of 1 mg/kg administered perorally; conditions: route oral
[13] = tested on: Mus musculus; assay: Activity was expressed as percent inhibition of anti-TNP IgM level in TNP-LPS immunized mice, at a dose of 0.01 mg/kg perorally; conditions: route oral; method in brief: as §2

Structure (SMILES): C=CCN(C(=S)c1c(O)c2cc(Cl)ccc2n(C)c1=O)c1ccccc1
- inhibition in vivo at 32 mg/kg [1]: 96%

Structure (SMILES): CN1C(=O)/C(=C(/S)N(C)c2cccs2)C(=O)c2cc(Cl)ccc21
- inhibition in vivo at 10 mg/kg [2]: 19%

Structure (SMILES): CSc1ccc(N(C)C(=O)c2c(O)c3cc(SC)ccc3n(C)c2=O)cc1
- inhibition in vivo at 32 mg/kg [1]: 87%

Structure (SMILES): COc1cccc(N(C)/C(S)=C2/C(=O)c3cc(Cl)ccc3N(C)C2=O)c1
- inhibition in vivo at 10 mg/kg [2]: 30%
- inhibition in vivo at 32 mg/kg [1]: 74%

Structure (SMILES): CS/C(=N\c1ccccc1)c1c(O)c2cc(SC)ccc2n(C)c1=O
- inhibition in vivo at 32 mg/kg [1]: 84%

Structure (SMILES): CSc1ccc2c(c1)c(O)c(C(=S)N(C)c1ccccc1)c(=O)n2C
- inhibition in vivo at 10 mg/kg [2]: 32%
- inhibition in vivo at 32 mg/kg [1]: 99%

Structure (SMILES): CSc1ccc2c(c1)c(O)c(C(=O)N(C)c1ccccc1)c(=O)n2C
- inhibition in vivo at 1 mg/kg [3]: 50%
- inhibition in vivo at 10 mg/kg [2]: 67%
- inhibition in vivo at 0.1 mg/kg [4]: 18%
- inhibition in vivo at 32 mg/kg [5]: 100%

Structure (SMILES): Cc1cc(Cl)cc2c1N(C)C(=O)/C(=C(/S)N(C)c1ccccc1)C2=O
- inhibition in vivo at 10 mg/kg [2]: 17%

Structure (SMILES): CN1C(=O)/C(=C(/S)N(C)c2ccc(F)c(F)c2)C(=O)c2cc(Cl)ccc21
- inhibition in vivo at 10 mg/kg [2]: 62%

Structure (SMILES): CN1C(=O)/C(=C(/S)N(C)c2ccc(Br)cc2)C(=O)c2cc(Cl)ccc21
- inhibition in vivo at 10 mg/kg [2]: 50%

Structure (SMILES): COc1ccc2c(c1)c(O)c(C(=S)N(C)c1ccccc1)c(=O)n2C
- inhibition in vivo at 10 mg/kg [2]: 31%
- inhibition in vivo at 32 mg/kg [1]: 99%

Structure (SMILES): CSc1ccc2c(c1)c(=O)c(C(=S)N(C)c1ccccc1)c(S)n2C
- inhibition in vivo at 32 mg/kg [1]: 37%

Structure (SMILES): CSc1ccc2c(c1)c(O)c(S(=O)(=O)N(C)c1ccccc1)c(=O)n2C
- inhibition in vivo at 32 mg/kg [1]: 53%

Structure (SMILES): CN1C(=O)/C(=C(/S)N(C)c2ccccc2)C(=O)c2cc(Br)ccc21
- inhibition in vivo at 10 mg/kg [2]: 56%
- inhibition in vivo at 32 mg/kg [1]: 98%

Structure (SMILES): COc1ccc(N(C)/C(S)=C2/C(=O)c3cc(Cl)ccc3N(C)C2=O)cc1
- inhibition in vivo at 10 mg/kg [2]: 45%
- inhibition in vivo at 32 mg/kg [1]: 97%

Structure (SMILES): CN1C(=O)/C(=C(/S)N(C)c2ccccc2)C(=O)c2cc(-n3cccc3)ccc21
- inhibition in vivo at 10 mg/kg [2]: -10%

Structure (SMILES): Cc1ccc2c(c1)C(=O)/C(=C(\S)N(C)c1ccccc1)C(=O)N2C
- inhibition in vivo at 10 mg/kg [2]: 20%

Structure (SMILES): Cn1c(=O)c(C(=S)N(c2ccccc2)C(C)(C)C)c(O)c2cc(Cl)ccc21
- inhibition in vivo at 10 mg/kg [2]: 11%

Structure (SMILES): CN1C(=O)/C(=C(/S)N(C)c2ccccc2)C(=O)c2ccccc21
- inhibition in vivo at 32 mg/kg [1]: 85%

Structure (SMILES): CN1C(=O)/C(=C(/S)N(C)c2ccccc2)C(=O)c2ccc(Cl)cc21
- inhibition in vivo at 32 mg/kg [1]: -23%

Structure (SMILES): Cn1c(=O)c(/C(S)=N/c2ccccc2)c(O)c2cc(Cl)ccc21
- inhibition in vivo at 10 mg/kg [2]: 38%

Structure (SMILES): CSCCN(C(=O)c1c(O)c2cc(SC)ccc2n(C)c1=O)c1ccccc1
- inhibition in vivo at 32 mg/kg [1]: 65%

Structure (SMILES): CN1C(=O)/C(=C(/S)N(C)c2cccc(Cl)c2)C(=O)c2cc(Cl)ccc21
- inhibition in vivo at 10 mg/kg [2]: 63%

Structure (SMILES): CN(C(=O)c1c(O)c2ccccc2n(C)c1=O)c1ccccc1 [ROQUINIMEX]
- inhibition in vivo at 1 mg/kg [3]: 13%
- inhibition in vivo at 10 mg/kg [2]: 41%
- inhibition in vivo at 100 mg/kg [6]: 49%

Structure (SMILES): CSc1ccc2c(c1)c(=O)c(C(=O)N(C)c1ccccc1)c(S)n2C
- inhibition in vivo at 32 mg/kg [1]: 96%

Structure (SMILES): CN1C(=O)/C(=C(/S)N(C)c2ccccc2)C(=O)c2cc(OC(F)(F)F)ccc21
- inhibition in vivo at 10 mg/kg [2]: 19%

Structure (SMILES): CN1C(=O)/C(=C(/S)N(C)c2ccc(OC(F)(F)F)cc2)C(=O)c2cc(Cl)ccc21
- inhibition in vivo at 10 mg/kg [2]: 39%

Structure (SMILES): Cc1ccc(N(C)/C(S)=C2/C(=O)c3cc(Cl)ccc3N(C)C2=O)cc1
- inhibition in vivo at 10 mg/kg [2]: 23%

Structure (SMILES): CN1C(=O)/C(=C(/S)N(C)c2ccc(F)cc2)C(=O)c2cc(Cl)ccc21
- inhibition in vivo at 10 mg/kg [2]: 54%

Structure (SMILES): CN1C(=O)/C(=C(/S)N(C)c2cccc(C(F)(F)F)c2)C(=O)c2cc(Cl)ccc21
- inhibition in vivo at 10 mg/kg [2]: 29%

Structure (SMILES): CN1C(=O)/C(=C(/S)N(C)c2ccccc2)C(=O)c2cc(Cl)ccc21
- inhibition in vivo at 0.32 mg/kg [7]: 52%
- inhibition in vivo at 3.2 mg/kg [8]: 83%
- inhibition in vivo at 1 mg/kg [3]: 33%
- inhibition in vivo at 10 mg/kg [2]: 64%
- inhibition in vivo at 1 mg/kg [9]: 85%
- inhibition in vivo at 0.1 mg/kg [4]: 22%
- inhibition in vivo at 3.2 mg/kg [10]: 85%
- inhibition in vivo at 0.32 mg/kg [11]: 67%
- inhibition in vivo at 1 mg/kg [12]: 73%
- inhibition in vivo at 100 mg/kg [6]: 77%
- inhibition in vivo at 0.01 mg/kg [13]: -3%
- inhibition in vivo at 32 mg/kg [1]: 100%

Structure (SMILES): CN1C(=O)/C(=C(/S)N(C)c2ccc(Cl)cc2)C(=O)c2cc(Cl)ccc21
- inhibition in vivo at 10 mg/kg [2]: 47%

Structure (SMILES): COCCCN(/C(S)=C1/C(=O)c2cc(Cl)ccc2N(C)C1=O)c1ccccc1
- inhibition in vivo at 10 mg/kg [2]: 31%
